# Assay results collected from several papers.
# Compare with care: the assays were run in different laboratories.
# Organism: Plasmodium falciparum
# Read-out: parasite growth
Compound,assay,system,conditions,EC50
CN1CCN(S(=O)(=O)c2ccc(-c3ccc4c(Nc5cccc(Cl)c5)ccnc4c3)cc2)CC1,,D6,"drug-resistant strain, blood stage",200 nM
CCOC(=O)c1c(NC(=O)c2ccccc2)sc2c(O)c(CCN(C)C)ccc12,,3D7,"48 h, blood stage",≤ 200 nM
CC/N=C(\c1ccc(OC)c(OC)c1)N1CCCc2cc(C3=NNC(=O)SC3C)ccc21 (centres unmarked),,3D7,"72 h, blood stage",1790 nM
CCn1cc(-c2nc(C)no2)c(=O)c2cc(F)c(N3CCN(C)CC3)cc21,,3D7,"72 h, blood stage",4570 nM
CC(C)(C)OC(=O)Nc1ccc2c(Nc3ccc(OCc4cccc(F)c4)c(Cl)c3)ccnc2c1,,D6,"drug-resistant strain, blood stage",50 nM
Cn1cc(-c2cnc3[nH]cc(-c4cn(Cc5cccc(F)c5F)nn4)c3c2)cn1,,3D7,"72 h, blood stage",599 nM
CCn1cc(-c2nc(C)no2)c(=O)c2cc(F)c(N3CCC(Cc4ccccc4)CC3)cc21,,3D7,blood stage,32.1 nM
CNS(=O)(=O)c1ccccc1Nc1nc(Nc2cc(OC)c(OC)cc2C)ncc1Br,,3D7,"72 h, blood stage",153 nM
CCCNCC(O)COc1ccccc1C(=O)CCc1ccccc1 (centres unmarked),SYBR Green,K1,"drug-resistant strain, blood stage",920 nM
COc1cc(C(=O)N(C)C)ccc1-c1cc2nccc(-c3ccc4ccncc4c3)c2o1,,3D7,"72 h, blood stage",997 nM
C[C@H]1[C@@H](O)O[C@@H]2O[C@@]3(C)CC[C@H]4[C@H](C)CC[C@@H]1[C@@]24OO3,,NF54,"48 h, gametocyte",11.5 nM
CCn1cc(-c2nc(C)no2)c(=O)c2cc(F)c(N3CCN(C(C)=O)CC3)cc21,,3D7,"72 h, blood stage",> 10000 nM
CN1CCN(S(=O)(=O)c2ccc(-c3ccc4c(Nc5cnc(C#N)cn5)ccnc4c3)cc2)CC1,,D6,"drug-resistant strain, blood stage",120 nM
CCn1cc(-c2nc(C)no2)c(=O)c2cc(F)c(N3CCC(C(C)C)CC3)cc21,,3D7,"72 h, blood stage",41 nM
COc1ccc(Nc2ccnc3cc(Nc4ccnc(N5CCN(C)CC5)n4)ccc23)cc1Cl,,D6,"drug-resistant strain, blood stage",78 nM
COc1ccc(CNc2nc(-c3ccc(C(=O)O)nc3)nc3sc4c(c23)CCCC4)cc1Cl,,3D7,"72 h, blood stage",1590 nM
CCn1cc(C(=O)N2CCOCC2)c(=O)c2cc(F)c(N3CCC(C)CC3)cc21,,3D7,"72 h, blood stage",> 10000 nM
Cc1cc(Nc2ccnc3cc(-c4ccc(S(=O)(=O)N5CCN(C)CC5)cc4)ccc23)sn1,,D6,"drug-resistant strain, blood stage",110 nM
CCn1cc(C(=O)N2CCN(C)CC2)c(=O)c2cc(F)c(N3CCC(C)CC3)cc21,,3D7,"72 h, blood stage",> 10000 nM
CN1CCN(c2ncc(-c3ccc4c(Nc5ccc(OCc6cccc(F)c6)c(Cl)c5)ccnc4c3)cn2)CC1,,D6,"drug-resistant strain, blood stage",26 nM
